Data: ChEMBL document CHEMBL1158168, “Condensed bridgehead nitrogen heterocyclic system: synthesis and pharmacological activities of 1,2,4-triazolo-[3,4-b]-1,3,4-thiadiazole derivatives of ibuprofen and biphenyl-4-yloxy acetic acid” (Eur J Med Chem, 2008)
In brackets after ≈: the same amount, converted by molar mass. Activity calls are given as the source filed them. No cut-off for these calls is given here.

Experiments:
Staphylococcus aureus = assay: Antibacterial activity against Staphylococcus aureus ATCC 19433 by cup plate method; type: functional
In short: (§1)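 Cup-plate diffusion on nutrient agar, with compounds dissolved in DMF. Compounds were tested at 200, 100, 50 and 25; those inhibiting at 25 were also tested at 12.5 and 6.25. MIC is the lowest concentration preventing visible growth on the plate.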

Rattus norvegicus [1] = assay: Gastrointestinal toxicity in rat assessed as gastric mucosal damage severity index administered at equimolar oral dose relative to 30 mg/kg fluribiprofen; type: organism-based, Gastric mucosa; parameters: dose 30 mg/kg, route oral; settings: in vivo
In short: (§2)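 Rats, six per group, were fasted 24 h with water allowed, then dosed orally in a 0.5% CMC vehicle. They were fed normally for 17 h and then sacrificed. Stomachs were opened along the greater curvature and mucosal lesions scored under a magnifier (0.5 redness to 3.0 for more than 5 ulcers). Severity index is the mean group score minus the control mean.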

Rattus norvegicus [2] = assay: Antiinflammatory activity in Wistar albino rat assessed as inhibition of carrageenan-induced paw edema administered at equimolar oral dose relative to 10 mg/kg fluribiprofen measured 4 hrs after carrageenan challenge; type: functional
In short: (§3)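 Wistar rats of either sex (180-200 g), six per group, dosed orally in a 0.5% CMC vehicle. One hour later, 0.1 mL of […] in 0.9% NaCl was injected sub-plantar into the right hind paw. Paw volume was read by plethysmometer before and 4 h after carrageenan, and percent inhibition was calculated.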

Candida albicans = assay: Antimicrobial activity against Candida albicans ATCC 2091 by cup plate method; type: functional
In short: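 Candida albicans grown on Sabouraud dextrose medium and tested by cup-plate diffusion, with compounds dissolved in DMF. Compounds were tested at 200, 100, 50 and 25; those inhibiting at 25 were also tested at 12.5 and 6.25. MIC is the lowest concentration preventing visible growth.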

Escherichia coli = assay: Antibacterial activity against sEscherichia coli ATCC 25922 by cup plate method; type: functional; in short: as §1
Rattus norvegicus [3] = assay: Antiinflammatory activity in Wistar albino rat assessed as inhibition of carrageenan-induced paw edema administered at equimolar oral dose relative to 70 mg/kg ibuprofen measured 4 hrs after carrageenan challenge; type: functional; in short: as §3
Rattus norvegicus [4] = assay: Inhibition of lipid peroxidation in rat assessed as malondialdehyde level per 100 mg of tissue at 30 mg/kg, po; type: functional
In short: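 Gastric mucosa scraped from stomachs after ulcerogenicity testing; 100 mg homogenized in 1.15% ice-cold KCl. TBA method with SDS and acetate buffer pH 3.5, heated at 95 °C for 60 min. Extracted into n-butanol/pyridine 15:1, absorbance read at 532 nm. Expressed as nmol MDA/100 mg tissue using ε 1.56 × 10⁵ cm⁻¹ M⁻¹.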

Rattus norvegicus [5] = assay: Antiinflammatory activity in Wistar albino rat assessed as inhibition of carrageenan-induced paw edema at 10 mg/kg, po measured 4 hrs after carrageenan challenge; type: functional
In short: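 Wistar albino rats of either sex, 180-200 g, groups of six; oral dosing, vehicle 0.5% CMC. 0.1 mL of 0.1% carrageenan in sterile 0.9% NaCl injected subplantar into the right hind paw 1 h after dosing. Paw volume measured by plethysmometer before and 4 h after carrageenan; percent inhibition calculated.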

Rattus norvegicus [6] = assay: Gastrointestinal toxicity in rat assessed as gastric mucosal damage severity index at 30 mg/kg, po; type: organism-based, Gastric mucosa; parameters: dose 30 mg/kg, route oral; settings: in vivo
In short: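 Rats, groups of six, food but not water withheld 24 h; oral dosing in 0.5% CMC. Normal diet for 17 h, then sacrificed. Stomach opened along the greater curvature and inspected under a magnifying glass. Scored 0.5 redness to 3.0 (>5 ulcers); severity index is the group mean score minus the control mean.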

Mus musculus [7] = assay: Analgesic activity in Swiss albino mouse assessed as effect on reaction time for tail withdrawal administered at 10 mg/kg, po after 4 hrs by tail immersion method; type: functional
In short: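 Swiss albino mice of either sex, 25-30 g, groups of six; oral dosing as suspension in 0.5% w/v CMC in water. Tail immersion: lower 5 cm of tail dipped in water held at 55 ± 0.5 °C. Reaction time taken before and 4 h after dosing.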

Rattus norvegicus [8] = assay: Hepatotoxicity in po dosed Wistar albino rat assessed as serum glutamate oxaloacetate transaminase activity after 7 days; type: toxicity, organism-based; settings: in vivo, 168 h
Rattus norvegicus [9] = assay: Inhibition of lipid peroxidation in rat assessed as malondialdehyde level per 100 mg of tissue administered at equimolar oral dose relative to 210 mg/kg ibuprofen; type: functional
In short: (§4)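 Gastric mucosa was scraped from the stomachs after ulcer scoring. 100 mg was homogenized in ice-cold 1.15% KCl and reacted with SDS, acetate buffer (pH 3.5) and 0.8% TBA at 95 °C for 60 min. The product was extracted into n-butanol/pyridine (15:1) and absorbance read at 532 nm. MDA was calculated using ε 1.56 × 10⁵ M⁻¹cm⁻¹ and expressed per 100 mg tissue.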

Rattus norvegicus [10] = assay: Gastrointestinal toxicity in rat assessed as gastric mucosal damage severity index administered at equimolar oral dose relative to 210 mg/kg ibuprofen; type: organism-based, Gastric mucosa; parameters: dose 210 mg/kg, route oral; settings: in vivo; in short: as §2
Rattus norvegicus [11] = assay: Hepatotoxicity in po dosed Wistar albino rat assessed as alkaline phosphatase activity after 7 days; type: toxicity, organism-based; settings: in vivo, 168 h
Rattus norvegicus [12] = assay: Hepatotoxicity in po dosed Wistar albino rat assessed as total protein content after 7 days; type: toxicity, organism-based; settings: in vivo, 168 h
Rattus norvegicus [13] = assay: Hepatotoxicity in po dosed Wistar albino rat assessed as hepatocyte necrosis after 7 days; type: toxicity, organism-based; settings: hepatocytes, 168 h
Rattus norvegicus [14] = assay: Hepatotoxicity in po dosed Wistar albino rat assessed as total albumin content after 7 days; type: toxicity, organism-based; settings: in vivo, 168 h
Rattus norvegicus [15] = assay: Hepatotoxicity in po dosed Wistar albino rat assessed as serum glutamate pyruvate transaminase activity after 7 days; type: toxicity, organism-based; settings: in vivo, 168 h
Rattus norvegicus [16] = assay: Inhibition of lipid peroxidation in rat assessed as malondialdehyde level per 100 mg of tissue at 210 mg/kg, po; type: functional; in short: as §4
Mus musculus [17] = assay: Analgesic activity in Swiss albino mouse assessed as effect on reaction time for tail withdrawal administered at 70 mg/kg, po after 4 hrs by tail immersion method; type: functional
In short: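 Swiss albino mice of either sex (25-30 g), six per group. Compounds were given orally as a suspension in 0.5% w/v CMC in water. Tail-withdrawal reaction time was measured before dosing and 4 h after, by immersing the lower 5 cm of the tail in water held at 55 ± 0.5 °C.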

Rattus norvegicus [18] = assay: Gastrointestinal toxicity in rat assessed as gastric mucosal damage severity index at 210 mg/kg, po; type: organism-based, Gastric mucosa; parameters: dose 210 mg/kg, route oral; settings: in vivo; in short: as §2

For Nc1ccc(-c2nn3c(COc4ccc(-c5ccccc5)cc4)nnc3s2)cc1, which MIC (Staphylococcus aureus) is on record?
The MIC was 50 µg/mL (≈ 125 µM).

And the UI (Rattus norvegicus [1])?
Its UI is 0.417.

What about the inhibition in vivo (Rattus norvegicus [2]) of the same compound?
Its inhibition in vivo is 76.5%.

And the MIC (Candida albicans)?
The MIC was 200 µg/mL (≈ 501 µM).

What about the MIC (Escherichia coli) of the same compound?
Its MIC is 200 µg/mL (≈ 501 µM).

Which results are given for CC(C)Cc1ccc(C(C)c2nnc3sc(-c4ccccc4N)nn23)cc1 (stereo not drawn)?
MIC (Staphylococcus aureus): 200 µg/mL (≈ 530 µM); MIC (Candida albicans): 12.5 µg/mL (≈ 33.1 µM); MIC (Escherichia coli): 100 µg/mL (≈ 265 µM); inhibition in vivo (Rattus norvegicus [3]): 57.6%

With CC(C(=O)O)c1ccc(-c2ccccc2)c(F)c1 (stereo not drawn) [FLURBIPROFEN] as the compound, how does the Activity (Rattus norvegicus [4]) read?
The Activity was 7.51 nmol.

And the inhibition in vivo at 10 mg/kg (Rattus norvegicus [5])?
Its inhibition in vivo at 10 mg/kg is 80.3%.

And the UI (Rattus norvegicus [6])?
Its UI is 1.666.

What about the inhibition in vivo at 10 mg/kg (Mus musculus [7]) of the same compound?
Its inhibition in vivo at 10 mg/kg is 69.5%.

For CC(C)Cc1ccc(C(C)c2nnc3sc(-c4ccc(Cl)cc4Cl)nn23)cc1 (stereo not drawn), which MIC (Staphylococcus aureus) is on record?
The MIC was 200 µg/mL (≈ 464 µM).

What about the Activity (Rattus norvegicus [8]) of the same compound?
Its Activity is 147.5 U/ml.

And the Activity (Rattus norvegicus [9])?
Its Activity is 5.04 nmol.

And the MIC (Candida albicans)?
Its MIC is 200 µg/mL (≈ 464 µM).

What about the MIC (Escherichia coli) of the same compound?
Its MIC is 200 µg/mL (≈ 464 µM).

And the UI (Rattus norvegicus [10])?
The UI was 0.333.

What about the Activity (Rattus norvegicus [11]) of the same compound?
Its Activity is 15.18 U/ml.

What about the inhibition in vivo (Rattus norvegicus [3]) of the same compound?
Its inhibition in vivo is 80.3%.

And the Activity (Rattus norvegicus [12])?
The Activity was 1.89 g/dL.

And the Activity (Rattus norvegicus [13])?
The Activity was “Non-toxic”.

What about the Activity (Rattus norvegicus [14]) of the same compound?
Its Activity is 1.8 g/dL.

What about the Activity (Rattus norvegicus [15]) of the same compound?
Its Activity is 28.17 U/ml.

For c1ccc(-c2ccc(OCc3nnc4sc(-c5ccccc5)nn34)cc2)cc1, which MIC (Staphylococcus aureus) is on record?
The MIC was 25 µg/mL (≈ 65 µM).

What about the inhibition in vivo (Rattus norvegicus [2]) of the same compound?
Its inhibition in vivo is 65.1%.

And the Activity (Candida albicans)?
The Activity was “inactive”.

What about the MIC (Escherichia coli) of the same compound?
The MIC was 25 µg/mL (≈ 65 µM).

How did the MIC (Staphylococcus aureus) turn out when Clc1ccc(-c2nn3c(COc4ccc(-c5ccccc5)cc4)nnc3s2)cc1 was run?
The MIC was 100 µg/mL (≈ 239 µM).

What about the UI (Rattus norvegicus [1]) of the same compound?
Its UI is 0.833.

And the inhibition in vivo (Rattus norvegicus [2])?
The inhibition in vivo was 78.8%.

What about the MIC (Candida albicans) of the same compound?
The MIC was 50 µg/mL (≈ 119 µM).

And the MIC (Escherichia coli)?
Its MIC is 25 µg/mL (≈ 59.7 µM).

Which results are given for CCCCNc1nn2c(C(C)c3ccc(CC(C)C)cc3)nnc2s1 (stereo not drawn)?
MIC (Staphylococcus aureus): 200 µg/mL (≈ 559 µM); Activity (Rattus norvegicus [9]): 5.78 nmol; MIC (Candida albicans): 50 µg/mL (≈ 140 µM); MIC (Escherichia coli): 100 µg/mL (≈ 280 µM); UI (Rattus norvegicus [10]): 1; inhibition in vivo (Rattus norvegicus [3]): 80.3%

How did the Activity (Rattus norvegicus [16]) turn out when CC(C)Cc1ccc(C(C)C(=O)O)cc1 (stereo not drawn) [IBUPROFEN] was run?
Its Activity is 7.79 nmol.

What about the inhibition in vivo at 70 mg/kg (Mus musculus [17]) of the same compound?
Its inhibition in vivo at 70 mg/kg is 74.1%.

What about the UI (Rattus norvegicus [18]) of the same compound?
The UI was 2.

How did the MIC (Staphylococcus aureus) turn out when CC(C)Cc1ccc(C(C)c2nnc3sc(-c4ccc(N)cc4)nn23)cc1 (stereo not drawn) was run?
Its MIC is 200 µg/mL (≈ 530 µM).

What about the Activity (Rattus norvegicus [9]) of the same compound?
The Activity was 5.65 nmol.

And the MIC (Candida albicans)?
The MIC was 200 µg/mL (≈ 530 µM).

And the MIC (Escherichia coli)?
Its MIC is 12.5 µg/mL (≈ 33.1 µM).

What about the UI (Rattus norvegicus [10]) of the same compound?
Its UI is 0.75.

And the inhibition in vivo (Rattus norvegicus [3])?
Its inhibition in vivo is 78.8%.

Which results are given for Clc1ccc(-c2nn3c(COc4ccc(-c5ccccc5)cc4)nnc3s2)c(Cl)c1?
MIC (Staphylococcus aureus): 25 µg/mL (≈ 55.1 µM); MIC (Escherichia coli): 50 µg/mL (≈ 110 µM)

With Nc1ccccc1-c1nn2c(COc3ccc(-c4ccccc4)cc3)nnc2s1 as the compound, how does the MIC (Staphylococcus aureus) read?
The MIC was 25 µg/mL (≈ 62.6 µM).

And the inhibition in vivo (Rattus norvegicus [2])?
The inhibition in vivo was 47.7%.

And the MIC (Candida albicans)?
Its MIC is 25 µg/mL (≈ 62.6 µM).

And the MIC (Escherichia coli)?
Its MIC is 50 µg/mL (≈ 125 µM).

c1ccc(Nc2nn3c(COc4ccc(-c5ccccc5)cc4)nnc3s2)cc1 was tested. Which Activity (Staphylococcus aureus) did it give?
The Activity was “inactive”.

And the MIC (Candida albicans)?
Its MIC is 200 µg/mL (≈ 501 µM).

And the MIC (Escherichia coli)?
The MIC was 25 µg/mL (≈ 62.6 µM).
